CAL PDZ FP-1 – CAL PDZ (human) peptide binding inhibition. inhibition, % at 24.9 µM. Q9HD26. purified CAL PDZ, TMR-peptide fluorescence polarization, 1 h. actives 0.92% (n = 300,000);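 active means mean inhibition of at least 30% with at least half of replicates also reaching 30%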;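 further: 0% = DMSO neutral control and 100% = excess unlabeled competitor peptide PRC23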
CAL PDZ FP-2 – inhibitors of human CAL PDZ peptide binding. inhibition, % at 20 µM. purified CAL PDZ, TMR-peptide fluorescence polarization, 1 h. actives 0.02% (n = 330,000). Q9HD26;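 active means highest replicate inhibition of at least 40%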;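 further: plate controls were DMSO neutral control wells for no effect and unlabeled competitor peptide control wells for full effect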
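Material: tagged CAL PDZ domain; buffer or medium: 25 mM sodium phosphate pH 7.4, 150 mM NaCl, TCEP, IgG, Thesit; compound dosing: single point, 20 µM; schedule: 1 h incubation at room temperature before polarization reading; measured by: FP readout, S and P plane fluorescence; read-out basis: percent inhibition from loss of millipolarization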
Tn6 DDE FP – DD(E)-Tn6 binding inhibition, primary FP screen. actives 0.21% (n = 370,000). P02675. Fibrin DD(E) TRITC-Tn6 fluorescence polarization displacement. inhibition, % at 8.3 µM;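 active means inhibition above a per-campaign cutoff: mean of compounds within control limits plus 3 SD, cut at about 15% in these data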;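 further: 0% = median of all compound wells on the plate and 100% = blocking peptide control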
Target sequence (P02675 whole entry, looked up): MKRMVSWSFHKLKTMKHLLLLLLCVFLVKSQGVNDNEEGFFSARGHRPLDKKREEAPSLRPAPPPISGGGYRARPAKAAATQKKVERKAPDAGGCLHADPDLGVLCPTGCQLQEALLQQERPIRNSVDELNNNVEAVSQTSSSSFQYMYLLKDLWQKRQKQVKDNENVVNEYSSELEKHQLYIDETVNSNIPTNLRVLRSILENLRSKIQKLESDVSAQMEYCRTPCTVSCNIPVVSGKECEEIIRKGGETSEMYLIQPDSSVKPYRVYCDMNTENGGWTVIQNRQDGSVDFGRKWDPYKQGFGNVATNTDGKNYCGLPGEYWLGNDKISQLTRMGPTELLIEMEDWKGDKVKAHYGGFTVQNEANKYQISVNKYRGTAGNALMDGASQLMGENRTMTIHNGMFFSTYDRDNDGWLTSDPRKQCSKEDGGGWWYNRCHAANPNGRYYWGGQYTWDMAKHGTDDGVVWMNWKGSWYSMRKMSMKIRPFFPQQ
DDE Tn7 FP inh – DD(E)-Tn7 binding inhibition, primary FP screen; actives 0.13% (n = 370,000); P02675; inhibition, % at 8.3 µM; FP displacement of FITC-Tn7 peptide from fibrin DD(E); 0% = median of compound wells per plate;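 active means inhibition above the mean of compounds falling within the control limits plus 3 SD of them, cut at about 14% in these data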;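 further: 0% = plate median of compound wells and 100% = 10 µM Aha-Tn7 peptide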
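Test system – human fibrin DD(E) · Times – 10 min preincubation, 3 h with tracer, room temperature · Detection – fluorescence polarization of the labelled Tn7 tracer · Measure – percent inhibition normalized to high-control wells · Benchmarks – high control wells with 10 µM unlabelled Aha-Tn7 peptide (full inhibition) · Repeats – singlicate testing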
GRK2 inh – human GRK2 inhibition via aptamer displacement | P25098 | inhibition of aptamer binding, % at 10 µM | bead flow cytometry, FAM-aptamer displacement from GRK2 | actives 0.59% (n = 330,000);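 active means inhibition of aptamer binding above 40%, roughly 3 SD of noise, on plates passing a quality check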;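 further: median bead fluorescence of bound FAM aptamer so fluorescent compounds give negative values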
ARNT TACC3 PPI – disrupts binding between human ARNT and TACC3. Q9Y6A5. actives 0.66% (n = 390,000). AID 623870. inhibition, % at 9.99 µM. AlphaScreen His-ARNT PAS-B/GST-TACC3 binding, luminescence; TACC3 fragment carries E629A point mutation;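 active means mean inhibition of replicates at least 50% and at least half of replicates each reaching 50%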;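 further: 0% = complete ARNT plus TACC3 wells and 100% = ARNT alone without TACC3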
GRK2 inh confirm – confirmation of human GRK2 inhibitors displacing RNA aptamer; shares compounds with GRK2 inh; bead-bound GRK2, FAM-aptamer displacement, flow cytometry; aptamer displacement, % at 10 µM; actives 4% (n = 2,000); AID 504451;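 active means aptamer displacement above 40%, near three times the noise of non-fluorescent compounds, on plates passing quality checks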;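 further: negative values mostly reflect intrinsic compound fluorescence rather than true enhancement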
FAM quench CP1 – aptamer fluorescence quenching in GRK2 counter-screen; shares compounds with GRK2 inh; Carboxyfluorescein RNA aptamer on beads, flow cytometry quenching; active compounds read low; fluorescence response (% of DMSO), % at 10 µM; 2,000 tested, under 10 active; AID 504580;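 active means compounds that quench the bead-bound fluorescent RNA probe, cutting fluorescence to under half of the solvent control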;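 further: counterscreen run without GRK2 so only probe quenching by compound is measured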
GRK2 confirm 2 – human GRK2 inhibition confirmation, cherry pick 2; shares compounds with GRK2 inh; bead-bound GRK2, FAM-aptamer displacement, flow cytometry; inhibition of aptamer binding, % at 10 µM; 360 tested, under 10 active;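 active means inhibition of aptamer binding above 40%, about triple the noise seen with nonglowing compounds, on plates passing quality control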;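 further: negative values mostly come from compounds that fluoresce themselves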
FAM quench SP – counter-screen for GRK2 binding hits: quenchers of fluorescent RNA aptamer; shares compounds with GRK2 inh; fluorescence response vs DMSO, % at 10 µM; carboxyfluorescein RNA aptamer beads, flow cytometry quenching; active compounds read low; 360 tested, under 10 active;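 active means response vs DMSO under 50%, meaning signal dropped by over half, treated as fluorescence quencher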;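 further: labelled aptamer on streptavidin beads without GRK2 as a quench counter-screen; 100% = bead fluorescence of DMSO wells and lower means quenching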
Numbers without * were called inactive. A selection: hits, their analogues and other compounds. The true share with any hit is near 1.8%.

How did O=C(Nc1cccc([N+](=O)[O-])c1)c1cccc(C(=O)Nc2cccc([N+](=O)[O-])c2)c1 do in these assays?
CAL PDZ FP-1: -5; CAL PDZ FP-2: -1; Tn6 DDE FP: 2; DDE Tn7 FP inh: -4; GRK2 inh: 67*; ARNT TACC3 PPI: -4; GRK2 inh confirm: 27; FAM quench CP1: 101

What do the screens show for `C=C[C@H]1[C@H](OC2OC(CO)C(O)C(O)C2O)OC=C(C(=O)OC)[C@H]1C[C@H]1CC(=O)C[C@H](CC(=O)CCc2ccc(O)cc2)O1` (stereo partly drawn)?
GRK2 inh: 97*; GRK2 inh confirm: 3; FAM quench CP1: 97

Results for O=C(C[C@H]1CC[C@H]2[C@@H](COC[C@H](O)CN2S(=O)(=O)c2cccc(F)c2)O1)Nc1ccccc1 ?
ARNT TACC3 PPI: 0

What do the screens show for `Cc1cccc(CSc2[nH]c(=O)ncc2C)c1`?
CAL PDZ FP-1: -2; CAL PDZ FP-2: -4; Tn6 DDE FP: 5; DDE Tn7 FP inh: 4; GRK2 inh: 4; ARNT TACC3 PPI: -7

Results for COC(=O)[C@@H]1C(c2c(OC)cc(OC)cc2OC)=NO[C@H]1C(=O)OC ?
CAL PDZ FP-2: -1; Tn6 DDE FP: -3; DDE Tn7 FP inh: 6; GRK2 inh: 0; ARNT TACC3 PPI: -5; GRK2 confirm 2: -2; FAM quench SP: 99

How did COc1ccc(CCC(C)N(C)Cc2ccccc2)cc1 (stereo not drawn) do in these assays?
CAL PDZ FP-1: 7; CAL PDZ FP-2: 0; Tn6 DDE FP: -7; DDE Tn7 FP inh: -6; GRK2 inh: 37; ARNT TACC3 PPI: -7; GRK2 inh confirm: 0; FAM quench CP1: 93

Results for COc1ccc(CCNC(=O)CSCC(=O)Nc2ccccc2)cc1OC ?
CAL PDZ FP-1: -4; CAL PDZ FP-2: 0; Tn6 DDE FP: -2; DDE Tn7 FP inh: 6; GRK2 inh: 1; ARNT TACC3 PPI: -4

What do the screens show for `COc1ccc(NC(=O)c2oc3ccccc3c2NC(=O)c2ccc(OC)c(OC)c2)c(OC)c1`?
CAL PDZ FP-1: -2; CAL PDZ FP-2: -5; Tn6 DDE FP: 9; DDE Tn7 FP inh: -6; ARNT TACC3 PPI: 28

How did NNC(=O)c1sc2cc(C(F)(F)F)cnc2c1-c1cccnc1 do in these assays?
CAL PDZ FP-1: 2; Tn6 DDE FP: 4; DDE Tn7 FP inh: -4; GRK2 inh: 41*; ARNT TACC3 PPI: 21; GRK2 inh confirm: 2; FAM quench CP1: 112

Results for CC=Cc1ccc2n(c1=O)C[C@@H]1[C@@H](CO)[C@H](C(=O)NCCC)N(CC3CC3)[C@H]21 (mixture of isomers) ?
ARNT TACC3 PPI: -1

What do the screens show for `C[C@H]1CN([C@@H](C)CO)C(=O)Cc2cc(NC(=O)C3CC3)ccc2O[C@@H]1CN(C)CC1CCCCC1`?
ARNT TACC3 PPI: -6

What do the screens show for `Cn1nccc1C(=O)Nc1ccc2c(c1)OCCO2`?
CAL PDZ FP-1: -1; CAL PDZ FP-2: -3; Tn6 DDE FP: 0; DDE Tn7 FP inh: -3; GRK2 inh: 100*; GRK2 inh confirm: 3; FAM quench CP1: 95

What do the screens show for `COCCN(C(=O)c1cc2c(s1)CCC2)c1c(N)n(CC(C)C)c(=O)[nH]c1=O`?
CAL PDZ FP-1: 0; CAL PDZ FP-2: 0; Tn6 DDE FP: 0; DDE Tn7 FP inh: 5; GRK2 inh: 43*; ARNT TACC3 PPI: -5; GRK2 inh confirm: 17; FAM quench CP1: 99

What do the screens show for `O=C(C[C@H]1CC[C@@H](NC(=O)C2CCOCC2)[C@H](CO)O1)Nc1ccc(-c2ccccc2)cc1`?
ARNT TACC3 PPI: 0

Results for O=S(=O)(c1cccc(-c2n[nH]c(=S)n2-c2ccccc2Cl)c1)N1CCOCC1 ?
CAL PDZ FP-1: 7; CAL PDZ FP-2: -1; Tn6 DDE FP: 6; DDE Tn7 FP inh: 3; GRK2 inh: 1; ARNT TACC3 PPI: 3

Results for Cc1cc2cc(CNC(=O)c3ccc(Br)o3)ccc2n1C ?
CAL PDZ FP-1: 25; CAL PDZ FP-2: -1; Tn6 DDE FP: 15; DDE Tn7 FP inh: -2; GRK2 inh: 73*; ARNT TACC3 PPI: 3; GRK2 inh confirm: 8; FAM quench CP1: 80

What do the screens show for `O=C(N/N=C/c1ccc(Cl)cc1)c1ccc2c(c1)OCO2`?
CAL PDZ FP-1: -5; CAL PDZ FP-2: -1; Tn6 DDE FP: -2; DDE Tn7 FP inh: 2; GRK2 inh: 59*; GRK2 inh confirm: -9; FAM quench CP1: 120

How did Cc1noc(C)c1S(=O)(=O)N(C)C[C@H]1Oc2ccc(NS(C)(=O)=O)cc2CC(=O)N([C@H](C)CO)C[C@@H]1C do in these assays?
ARNT TACC3 PPI: -7

What do the screens show for `CO[C@@H]1CN(C)C(=O)c2ccc(NC(C)=O)cc2OC[C@@H](C)N(C(=O)CN(C)C)C[C@@H]1C`?
ARNT TACC3 PPI: -9

How did COc1ccc(CC(=O)Nc2ccc(F)c(S(=O)(=O)N3CCOCC3)c2)cc1 do in these assays?
CAL PDZ FP-2: -1; Tn6 DDE FP: 0; DDE Tn7 FP inh: 4; ARNT TACC3 PPI: 5

Results for O=C(NCC1CCN(Cc2cccc(Cl)c2)CC1)C1CCCN(c2ncnc3c2nc2n3CCCCC2)C1 (stereo not drawn) ?
CAL PDZ FP-1: -3; CAL PDZ FP-2: -3; Tn6 DDE FP: 5; DDE Tn7 FP inh: 1; GRK2 inh: 0; ARNT TACC3 PPI: 1; GRK2 inh confirm: -6; FAM quench CP1: 100

How did COc1ccccc1NC(=O)N1C[C@H]2[C@@H](c3ccccc31)[C@@H](CO)N2Cc1ccc2c(c1)OCO2 do in these assays?
ARNT TACC3 PPI: -1
